Screening results from PubChem.
MEKK2mut PB1 HTS: signal of MEK5 binding to mutant human MEKK2 PB1 domain; bead flow cytometry, Alexa488-MEK5 binding to MEKK2 mutant; percent response, % at 10 µM; actives 0.35% (n = 290,000); AID 1530; in the data active means percent response above about 24%, passing the limit was not always enough
MEKK3 PB1 HTS: MEKK3-MEK5 PB1 interaction, increase or decrease; actives 1.4% (n = 290,000); AID 1529; Q99759; bead-based flow cytometry, Alexa488-MEK5 binding to MEKK3; actives lie on both sides; 0 = blocked by unlabeled MEK5, 100 = vehicle; binding response (% of control), % at 10 µM;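 active means binding response more than 3 SD above or below the average of its plate-row segment, actives on both sides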;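 further: Alexa488 bead fluorescence after subtracting the streptavidin-only scavenger bead signal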
Target sequence (Q99759 whole entry, looked up): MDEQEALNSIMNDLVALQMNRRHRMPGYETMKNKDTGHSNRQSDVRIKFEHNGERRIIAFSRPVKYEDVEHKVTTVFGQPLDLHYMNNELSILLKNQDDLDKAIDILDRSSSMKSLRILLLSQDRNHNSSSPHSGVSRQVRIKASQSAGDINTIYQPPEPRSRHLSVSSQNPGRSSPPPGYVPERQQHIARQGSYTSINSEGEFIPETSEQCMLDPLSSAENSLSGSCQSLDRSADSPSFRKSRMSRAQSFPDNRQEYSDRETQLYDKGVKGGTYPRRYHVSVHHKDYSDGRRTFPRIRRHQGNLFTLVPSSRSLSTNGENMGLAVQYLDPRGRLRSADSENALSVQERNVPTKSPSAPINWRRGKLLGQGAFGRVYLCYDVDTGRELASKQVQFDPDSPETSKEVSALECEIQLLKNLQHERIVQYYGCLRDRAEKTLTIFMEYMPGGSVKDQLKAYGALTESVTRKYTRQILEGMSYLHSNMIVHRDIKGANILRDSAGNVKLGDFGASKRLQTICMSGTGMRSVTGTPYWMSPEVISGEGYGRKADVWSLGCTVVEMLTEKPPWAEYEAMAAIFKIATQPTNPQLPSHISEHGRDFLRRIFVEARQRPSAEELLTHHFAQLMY
MEKK2 WT-MEK5: raises or lowers MEK5 binding to wildtype human MEKK2 PB1 domain. bead flow cytometry, Alexa488-MEK5 binding to MEKK2 WT; actives lie on both sides. binding response (% of control), % at 10 µM. actives 1.1% (n = 290,000). AID 1531; in the data active means binding response below about 67% or above about 130%
UCH37 DUB inh: inhibitors of human deubiquitinating enzyme UCH37; purified proteasome/UCH37, Ub-AMC cleavage fluorescence; inhibition, % (no concentration beside the values); actives 0.33% (n = 330,000); AID 588478;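 active means mean inhibition over replicate wells above about 20%, limit read from the data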;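 further: 0% = compound-free wells with enzyme and 100% = wells lacking proteasome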
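system = Proteasome-associated human UCH37 deubiquitinase | amount = 0.15 nM proteasome as dispensed | medium = pH 7.4 Tris-HCl (50 mM) with ovalbumin, ATP-MgCl2, DTT | incubation = 30 min preincubation with enzyme, 25 min cleavage at room temperature | detection = AMC fluorescence 355/460 nm | read-out basis = percent inhibition | controls = no-proteasome and no-compound wells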
UBC13 inh: human UBC13 polyubiquitination inhibition. P61088. UBC13 polyubiquitin chain formation, TR-FRET. inhibition, % at 20 µM. actives 0.47% (n = 330,000). AID 485273; in the data active means inhibition above about 45%, passing the limit was not always enough
Apaf1 inhib: blocks human Apaf-1 apoptosome activity. reconstituted apoptosome caspase-3 activity, DEVD-Rh110 fluorescence. inhibition, % at 20 µM. actives 0.71% (n = 330,000). AID 489030; active means inhibition of at least 40% at 20 µM;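 further: plate controls were DMSO wells for no effect and DEVD-CHO caspase inhibitor wells for full effect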
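Assay system: Apoptosome proteins | Medium: pH 7.5 Hepes buffer with CHAPS, BSA, DTT | Also added: Cytochrome c and DEVD-Rh110 substrate | Times: 30 min plus 50 min, RT | Detection: Rhodamine 110 fluorescence at Ex 480/Em 540 nm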
Apaf-1 inh conf2: Apaf-1 inhibition, single-dose confirmed; reconstituted apoptosome, caspase-3 DEVD-Rh110 fluorescence; inhibition, % at 20 µM; shares compounds with Apaf1 inhib; actives 25% (n = 1,800);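 active means mean inhibition of at least 40% at 20 µM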;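 further: plate controls were DMSO wells for no effect and DEVD-CHO caspase inhibitor control wells for full effect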
Rh110 interf inh: interferes with Rh110 fluorescence, flagging false Apaf-1 inhibitors. shares compounds with Apaf1 inhib. Rh110 fluorescence interference, quenched caspase reaction. activation (fluorescence interference), % at 20 µM. 1,800 tested, under 10 active;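 active means signal rise of 40% or more at 20 µM, treated as a fluorescence artifact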
Fluor interf inh: shows fluorescence interference in the Apaf-1 inhibitor assay format; shares compounds with Apaf1 inhib; fluorescence interference counterscreen, Apaf-1 assay format; IC50, µM; 460 tested, under 10 active; AID 588538; call rule not given here
UCH37 reconfirm: reconfirmed inhibitor of human deubiquitinase UCH37; shares compounds with UCH37 DUB inh; Proteasome-bound UCH37, Ub-AMC cleavage fluorescence; inhibition, % at 20 µM; actives 27% (n = 480);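 active means average inhibition over replicates above about 50%, so the earlier screening hit is confirmed, limit read from the data; inactive means the rest, counted as false positives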;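 further: based on cleavage rate fitted by regression over a 30 min kinetic read; 0% = proteasome plus Ub-AMC and 100% = Ub-AMC without proteasome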
The depositor's hits bear a star; . = no result given. The list is not random: actives were taken first. Their share in the collection is about 3%.

SMILES	MEKK2mut PB1 HTS	MEKK3 PB1 HTS	MEKK2 WT-MEK5	UCH37 DUB inh	UBC13 inh	Apaf1 inhib	UCH37 reconfirm	others
O=C1C(C2=C(O)c3ccccc3C2=O)=Nc2ccccc21	2	99	97	85*	-94	66*	103*	Apaf-1 inh conf2=99*;Rh110 interf inh=12;Fluor interf inh=>100
NC(=O)CC(NC(=O)c1cccc(Br)c1)c1ccc(N2CCCCCC2)c([N+](=O)[O-])c1 (stereo not given)	-6	100	96	-1	-20	14	.
Cc1ccc(OCC(=O)c2cc(C)n(Cc3cccs3)c2C)c([N+](=O)[O-])n1	-5	89	92	-1	-7	9	.
COc1ccc(C(=O)Oc2ccc[nH]c2=O)cc1	2	100	96	3	-8	-1	.
CCOC(=O)c1cccc(-c2ccc(C=O)o2)c1	9	97	126	5	-5	4	.
CCOc1ccc(C(C)=O)cc1CSc1nc(C)cc(C)n1	0	106	99	2	12	1	.
CC1(c2ccccc2Cl)NC(=O)N(CC(=O)NCCC2=CCCCC2)C1=O (stereo not given)	3	80	84	34*	-2	8	56*
CN(C)CCCN(C(=O)c1ccc(S(=O)(=O)N(C)C)cc1)c1nc2cc3c(cc2s1)OCO3	9	101	114	6	33	-15	.
O=C(NC1(O)C(=O)c2ccccc2C1=O)c1ccc(C(F)(F)F)cc1	-12	87	87	79*	-38	96*	69*	Apaf-1 inh conf2=98*;Rh110 interf inh=13;Fluor interf inh=>100
COc1ccc(CN2CC(C(=O)NCc3ccc4c(c3)OCO4)CC2=O)cc1 (stereo not given)	3	101	104	5	6	0	.
CCC(=O)N(CC)C1=C(O)c2ccccc2C(=O)C1=O	6	103	102	37*	-56	55*	9	Apaf-1 inh conf2=14;Rh110 interf inh=-2
Cn1c(SC(C(=O)Nc2ccc(F)cc2)c2ccccc2)nc2ccccc21 (stereo not given)	6	104	96	45*	3	10	-5
CC(=O)NCC(=O)OC(C)C(=O)Nc1ccc(C(C)=O)cc1 (stereo not given)	-3	101	98	2	0	9	.
CCCN(CCC)C(=O)CSc1nc2ccccc2c(=O)n1CC1COc2ccccc2O1 (stereo not given)	4	108	104	2	-7	23	.
CC(C)[n+]1ccn(C2=C([O-])c3ccccc3C(=O)/C2=N\S(=O)(=O)c2ccccc2)c1	-21	63	69	39*	-58	46*	23	Apaf-1 inh conf2=68*;Rh110 interf inh=3;Fluor interf inh=>100
COC(=O)/C=C1\C(=O)N(c2nc3ccc(OC)cc3s2)C(=S)N1c1ccc(F)cc1	.	.	.	-1	-24	-2	.
O=S(=O)(NCc1ccc(F)cc1)c1ccccc1Br	.	.	.	35*	-3	4	-11
CCOc1c(O)ccc(/C=C2\SC(=S)NC2=O)c1[N+](=O)[O-]	-1	95	95	59*	-45	56*	63*	Apaf-1 inh conf2=55*;Rh110 interf inh=5;Fluor interf inh=>100
COc1cc(/C=C(\C#N)C(=O)NCC2CCCO2)ccc1OCCC(C)C (stereo not given)	-1	102	101	1	8	-15	.
O=C1C(N2CCOCC2)=C(n2nnc3ccccc32)C(=O)c2ccccc21	3	102	104	72*	-176	94*	88*	Apaf-1 inh conf2=97*;Rh110 interf inh=10;Fluor interf inh=>100
O=C(c1c[nH]c2ccccc12)C(F)(F)F	12	107	101	0	-4	-10	.
C/C=C1\COC(C(=O)NCc2ccccc2)(C(F)(F)F)C=C1C=C1CCCCC1 (stereo not given)	1	104	102	1	4	8	.
FC(F)(F)c1ccc(-c2noc(CN3CCCN(C4CCCCC4)CC3)n2)cc1	22	97	133	.	1	8	.
COc1ccc(Cn2c(N)c(S(=O)(=O)c3cccs3)c3nc4ccccc4nc32)cc1	3	109	113	-163	8	-8	.
CC(=O)c1ccc(OCCCC(=O)N2CCN(S(=O)(=O)c3ccc(C)cc3C)CC2)cc1	.	.	.	0	28	40*	.	Apaf-1 inh conf2=32;Rh110 interf inh=0
SMILES	MEKK2mut PB1 HTS	MEKK3 PB1 HTS	MEKK2 WT-MEK5	UCH37 DUB inh	UBC13 inh	Apaf1 inhib	UCH37 reconfirm	others
CCCCNCCOc1ccccc1-c1ccccc1	-1	93	99	1	9	17	.
S=C(NCCCN1CCOCC1)Nc1cccc(Cl)c1	2	103	102	3	-8	-10	.
FC(F)Oc1ccc(NC(=S)NCCc2ccccn2)cc1	3	102	103	0	4	-1	.
Cc1ccccc1COC(=O)CNC(=O)c1sc2ccccc2c1Cl	.	.	.	5	-3	3	.
CC(=O)Oc1c(Br)cc(N(C(C)=O)S(=O)(=O)c2ccccc2)c2ccccc12	2	106	103	36*	-39	28	9
O=C(O)c1ccc(NC2=CC(=NS(=O)(=O)c3ccccc3)c3ccccc3C2=O)cc1	.	.	.	95*	.	.	98*
O=c1[nH]c(-[n+]2ccccc2)c(C=NNC([S-])=Nc2ccccc2)s1	.	.	.	13	.	.	.
CC(C)=CCCC(C)NC(=O)NC1CCCCC1 (stereo not given)	2	110	107	21*	1	7	67*
O=C(CSC(=S)N1CCCC1)c1ccccc1	-1	96	99	0	-6	2	.
O=C(OCc1nnc(-c2ccccc2)o1)c1ccc([N+](=O)[O-])s1	.	.	.	80*	-4	47*	44	Apaf-1 inh conf2=21;Rh110 interf inh=-2
CCCNC(=O)c1nc(C)c(C)nc1C(=O)Nc1cccc(Cl)c1	0	99	101	3	0	-20	.
CC(OC(=O)COc1ccccc1)C(=O)NC1CCCC1 (stereo not given)	.	.	.	5	4	14	.
O=C(Nc1c2c(nc3c1CCC3)CCCC2)c1ccccn1	-1	122	113	1	-11	1	.
C#CCOCCOCCOCCNc1nc(N2CCN(C(=O)Cn3cc(CCO)nn3)CC2)nc(N2CCN(C(=O)[C@H]([C@@H](C)O)n3cc(CCCCN)nn3)CC2)n1	-3	94	100	38*	5	-28	19
C[C@H](NC(=O)c1nc[nH]c1C(=O)N1CCc2ccccc2C1)C(=O)OC(C)(C)C	2	86	87	4	-8	32	.
